Results from ChEMBL document CHEMBL1142188, “Fitness costs of fluoroquinolone resistance in Streptococcus pneumoniae” (2007).
In brackets after ≈: the same amount, converted by molar mass.

Tests used:
Streptococcus pneumoniae [1] = assay: Antimicrobial activity against Streptococcus pneumoniae R6; type: functional
How it was run: (§1)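 MIC by Etest on tryptic soy agar with 5% sheep blood, incubated overnight at 35°C, or by serial dilution in Mueller-Hinton broth with 5% horse blood per CLSI protocols. Each assay was run twice. Strains were R6 or R6 transformed with QRDR alleles from levofloxacin-resistant clinical isolates, with mutations confirmed by PCR sequencing.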

Streptococcus pneumoniae [2] = assay: Antimicrobial activity against Streptococcus pneumoniae R6 transformants with parE D435N and gyrA S81F mutation; type: functional; how it was run: as §1
Streptococcus pneumoniae [3] = assay: Antimicrobial activity against Streptococcus pneumoniae R6 transformants with parC S79F and gyrA S81Y mutation; type: functional; how it was run: as §1
Streptococcus pneumoniae [4] = assay: Antimicrobial activity against Streptococcus pneumoniae R6 transformants with parC D83Y mutation; type: functional; how it was run: as §1
Streptococcus pneumoniae [5] = assay: Antimicrobial activity against Streptococcus pneumoniae R6 transformants with parC D83Y and gyrA S81Y mutation; type: functional; how it was run: as §1
Streptococcus pneumoniae [6] = assay: Antimicrobial activity against Streptococcus pneumoniae R6 transformants with parC S79Y and gyrA E85K mutation; type: functional; how it was run: as §1
Streptococcus pneumoniae [7] = assay: Antimicrobial activity against Streptococcus pneumoniae R6 transformants with gyrA E85K mutation; type: functional; how it was run: as §1
Streptococcus pneumoniae [8] = assay: Antimicrobial activity against Streptococcus pneumoniae R6 transformants with parE D435N mutation; type: functional; how it was run: as §1
Streptococcus pneumoniae [9] = assay: Antimicrobial activity against Streptococcus pneumoniae R6 transformants with gyrA S81Y mutation; type: functional; how it was run: as §1
Streptococcus pneumoniae [10] = assay: Antimicrobial activity against Streptococcus pneumoniae R6 transformants with parE D435N and gyrA E85K mutation; type: functional; how it was run: as §1
Streptococcus pneumoniae [11] = assay: Antimicrobial activity against Streptococcus pneumoniae R6 transformants with parC S79F and gyrA S81F mutation; type: functional; how it was run: as §1
Streptococcus pneumoniae [12] = assay: Antimicrobial activity against Streptococcus pneumoniae R6 transformants with parC S79F mutation; type: functional; how it was run: as §1
Streptococcus pneumoniae [13] = assay: Antimicrobial activity against Streptococcus pneumoniae R6 transformants with parC S79Y and gyrA S81F mutation; type: functional; how it was run: as §1
Streptococcus pneumoniae [14] = assay: Antimicrobial activity against Streptococcus pneumoniae R6 transformants with parE D435N and gyrA S81Y mutation; type: functional; how it was run: as §1
Streptococcus pneumoniae [15] = assay: Antimicrobial activity against Streptococcus pneumoniae R6 transformants with gyrA S81F mutation; type: functional; how it was run: as §1
Streptococcus pneumoniae [16] = assay: Antimicrobial activity agaisnt Streptococcus pneumoniae R6 transformants with parC S79Y mutation; type: functional; how it was run: as §1
Streptococcus pneumoniae [17] = assay: Antimicrobial activity agaisnt Streptococcus pneumoniae R6 transformants with parC S79F and gyrA E85K mutation; type: functional; how it was run: as §1
Streptococcus pneumoniae [18] = assay: Antimicrobial activity against Streptococcus pneumoniae R6 transformants with parC D83Y and gyrA E85K mutation; type: functional; how it was run: as §1
Streptococcus pneumoniae [19] = assay: Antimicrobial activity against Streptococcus pneumoniae R6 transformants with parC D83Y and gyrA S81F mutation; type: functional; how it was run: as §1
Streptococcus pneumoniae [20] = assay: Antimicrobial activity against Streptococcus pneumoniae R6 transformants with parE D435N and gyrA S81Y mutation in presence of reserpine
Streptococcus pneumoniae [21] = assay: Antimicrobial activity against Streptococcus pneumoniae R6 transformants with parC S79Y mutation in presence of reserpine
Streptococcus pneumoniae [22] = assay: Antimicrobial activity against Streptococcus pneumoniae R6 transformants with parC S79Y and gyrA S81F mutation in presence of reserpine
Streptococcus pneumoniae [23] = assay: Antimicrobial activity against Streptococcus pneumoniae R6 transformants with parE D435N and gyrA E85K mutation in presence of reserpine
Streptococcus pneumoniae [24] = assay: Antimicrobial activity against Streptococcus pneumoniae R6 transformants with gyrA S81F mutation in presence of reserpine
Streptococcus pneumoniae [25] = assay: Antimicrobial activity against Streptococcus pneumoniae R6 transformants with parC D83Y and gyrA S81Y mutation in presence of reserpine
Streptococcus pneumoniae [26] = assay: Antimicrobial activity agaisnt Streptococcus pneumoniae R6 transformants with parC D83Y and gyrA S81F mutation in presence of reserpine
Streptococcus pneumoniae [27] = assay: Antimicrobial activity against Streptococcus pneumoniae R6 transformants with parC D83Y mutation in presence of reserpine
Streptococcus pneumoniae [28] = assay: Antimicrobial activity against Streptococcus pneumoniae R6 transformants with parC S79F and gyrA S81Y mutation in presence of reserpine
Streptococcus pneumoniae [29] = assay: Antimicrobial activity against Streptococcus pneumoniae R6 transformants with parC S79Y and gyrA E85K mutation in presence of reserpine
Streptococcus pneumoniae [30] = assay: Antimicrobial activity against Streptococcus pneumoniae R6 transformants with parC S79F and gyrA S81F mutation in presence of reserpine
Streptococcus pneumoniae [31] = assay: Antimicrobial activity against Streptococcus pneumoniae R6 transformants with parC S79F mutation in presence of reserpine
Streptococcus pneumoniae [32] = assay: Antimicrobial activity against Streptococcus pneumoniae R6 transformants with parE D435N and gyrA S81F mutation in presence of reserpine
Streptococcus pneumoniae [33] = assay: Antimicrobial activity against Streptococcus pneumoniae R6 transformants with parC D83Y and gyrA E85K mutation in presence of reserpine
Streptococcus pneumoniae [34] = assay: Antimicrobial activity against Streptococcus pneumoniae R6 transformants with parC S79F and gyrA E85K mutation in presence of reserpine
Streptococcus pneumoniae [35] = assay: Antimicrobial activity against Streptococcus pneumoniae R6 transformants with parE D435N mutation in presence of reserpine
Streptococcus pneumoniae [36] = assay: Antimicrobial activity against Streptococcus pneumoniae R6 transformants with gyrA S81Y mutation in presence of reserpine

SMILES	MIC (Streptococcus pneumoniae [1]) [µg/mL]	MIC (Streptococcus pneumoniae [2]) [µg/mL]	MIC (Streptococcus pneumoniae [3]) [µg/mL]	MIC (Streptococcus pneumoniae [4]) [µg/mL]	MIC (Streptococcus pneumoniae [5]) [µg/mL]	MIC (Streptococcus pneumoniae [6]) [µg/mL]	MIC (Streptococcus pneumoniae [7]) [µg/mL]	MIC (Streptococcus pneumoniae [8]) [µg/mL]	MIC (Streptococcus pneumoniae [9]) [µg/mL]	MIC (Streptococcus pneumoniae [10]) [µg/mL]	MIC (Streptococcus pneumoniae [11]) [µg/mL]	MIC (Streptococcus pneumoniae [12]) [µg/mL]	MIC (Streptococcus pneumoniae [13]) [µg/mL]	MIC (Streptococcus pneumoniae [14]) [µg/mL]	MIC (Streptococcus pneumoniae [15]) [µg/mL]	MIC (Streptococcus pneumoniae [16]) [µg/mL]	MIC (Streptococcus pneumoniae [17]) [µg/mL]	MIC (Streptococcus pneumoniae [18]) [µg/mL]	MIC (Streptococcus pneumoniae [19]) [µg/mL]	further results
COc1c(N2CCNC(C)C2)c(F)cc2c(=O)c(C(=O)O)cn(C3CC3)c12 (centres undefined) [GATIFLOXACIN]	0.12 (≈ 0.32 µM)	2 (≈ 5.33 µM)	≥ 4	0.12 (≈ 0.32 µM)	≥ 4	≥ 4	0.25 (≈ 0.666 µM)	0.12 (≈ 0.32 µM)	0.25 (≈ 0.666 µM)	0.25 (≈ 0.666 µM)	≥ 4	0.12 (≈ 0.32 µM)	≥ 4	≥ 4	0.25 (≈ 0.666 µM)	0.12 (≈ 0.32 µM)	≥ 4	2 (≈ 5.33 µM)	4 (≈ 10.7 µM)	
CO/N=C1\CN(c2nc3c(cc2F)c(=O)c(C(=O)O)cn3C2CC2)CC1CN (centres undefined) [GEMIFLOXACIN]	0.03 (≈ 0.077 µM)	0.25 (≈ 0.642 µM)	0.5 (≈ 1.28 µM)	0.06 (≈ 0.154 µM)	0.25 (≈ 0.642 µM)	1 (≈ 2.57 µM)	0.06 (≈ 0.154 µM)	0.06 (≈ 0.154 µM)	0.12 (≈ 0.308 µM)	< 0.06	0.5 (≈ 1.28 µM)	0.06 (≈ 0.154 µM)	1 (≈ 2.57 µM)	0.25 (≈ 0.642 µM)	0.12 (≈ 0.308 µM)	0.06 (≈ 0.154 µM)	1 (≈ 2.57 µM)	0.5 (≈ 1.28 µM)	0.12 (≈ 0.308 µM)	
O=C(O)c1cn(C2CC2)c2cc(N3CCNCC3)c(F)cc2c1=O [CIPROFLOXACIN]		32 (≈ 96.6 µM)	64 (≈ 193 µM)	3 (≈ 9.05 µM)	64 (≈ 193 µM)	64 (≈ 193 µM)			2 (≈ 6.04 µM)	< 4	64 (≈ 193 µM)		64 (≈ 193 µM)	64 (≈ 193 µM)	1 (≈ 3.02 µM)		32 (≈ 96.6 µM)	64 (≈ 193 µM)	32 (≈ 96.6 µM)	MIC (Streptococcus pneumoniae [20]): 32 µg/mL; MIC (Streptococcus pneumoniae [21]): 2 µg/mL; MIC (Streptococcus pneumoniae [22]): 32 µg/mL; MIC (Streptococcus pneumoniae [23]): < 4 µg/mL; MIC (Streptococcus pneumoniae [24]): 1 µg/mL; MIC (Streptococcus pneumoniae [25]): 32 µg/mL; MIC (Streptococcus pneumoniae [26]): 8 µg/mL; MIC (Streptococcus pneumoniae [27]): 2 µg/mL; MIC (Streptococcus pneumoniae [28]): 32 µg/mL; MIC (Streptococcus pneumoniae [29]): 32 µg/mL; MIC (Streptococcus pneumoniae [30]): 32 µg/mL; MIC (Streptococcus pneumoniae [31]): 2 µg/mL; MIC (Streptococcus pneumoniae [32]): 16 µg/mL; MIC (Streptococcus pneumoniae [33]): 32 µg/mL; MIC (Streptococcus pneumoniae [34]): 32 µg/mL; MIC (Streptococcus pneumoniae [35]): 2 µg/mL; MIC (Streptococcus pneumoniae [36]): 2 µg/mL
C[C@H]1COc2c(N3CCN(C)CC3)c(F)cc3c(=O)c(C(=O)O)cn1c23.C[C@H]1COc2c(N3CCN(C)CC3)c(F)cc3c(=O)c(C(=O)O)cn1c23.O [LEVOFLOXACIN]		> 32	> 32		> 32	> 32			3		> 32		> 32	> 32			> 32	> 32	> 32	
COc1c(N2C[C@@H]3CCCN[C@@H]3C2)c(F)cc2c(=O)c(C(=O)O)cn(C3CC3)c12 [MOXIFLOXACIN]		4 (≈ 9.96 µM)	4 (≈ 9.96 µM)		4 (≈ 9.96 µM)	8 (≈ 19.9 µM)	0.25 (≈ 0.623 µM)		> 0.5	0.5 (≈ 1.25 µM)	8 (≈ 19.9 µM)		8 (≈ 19.9 µM)	4 (≈ 9.96 µM)	0.5 (≈ 1.25 µM)		8 (≈ 19.9 µM)	4 (≈ 9.96 µM)	4 (≈ 9.96 µM)	
